In ChEMBL document CHEMBL2074563, “Involvement of multidrug resistance-associated proteins in regulating cellular levels of (-)-epigallocatechin-3-gallate and its methyl metabolites” (Biochem Biophys Res Commun, 2003):

What was measured:
Format in all cases: functional, cell-based
Conditions in all cases: dog, mdck-ii
[1] = target: T1, ATP-binding cassette sub-family C member 2 (Homo sapiens, UniProt Q92887); assay: TP_TRANSPORTER: uptake in MRP2-expressing MDCKII cells
Outline: (§1)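 MDCKII cells stably expressing human MRP1 or MRP2, grown to confluence, were preincubated for 2 h in serum-free HBSS. They were then exposed to [3H]EGCG (10 µM, 0.25 µCi/ml) in HBSS with 100 µM ascorbic acid, plus an efflux inhibitor or DMSO vehicle, for 1 h at 37 °C. Inhibitors were 10 µM indomethacin, 1 mM probenecid or 50 µM MK-571. Cells were washed in ice-cold PBS and lysed in 0.2 N NaOH. Cell-associated radioactivity was counted by scintillation and expressed as a ratio to the no-inhibitor control (mean ± SD, n = 4).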

[2] = target: T2, Multidrug resistance-associated protein 1 (Homo sapiens, UniProt P33527); assay: TP_TRANSPORTER: uptake in MRP1-expressing MDCKII cells; outline: as §1
[3] = target: T2, Multidrug resistance-associated protein 1; assay: TP_TRANSPORTER: inhibition of EGCG in MRP1-expressing MDCKII cells; outline: as §1
[4] = target: T1, ATP-binding cassette sub-family C member 2; assay: TP_TRANSPORTER: inhibition of EGCG in MRP2-expressing MDCKII cells; outline: as §1

T1 sequence (Q92887 whole entry): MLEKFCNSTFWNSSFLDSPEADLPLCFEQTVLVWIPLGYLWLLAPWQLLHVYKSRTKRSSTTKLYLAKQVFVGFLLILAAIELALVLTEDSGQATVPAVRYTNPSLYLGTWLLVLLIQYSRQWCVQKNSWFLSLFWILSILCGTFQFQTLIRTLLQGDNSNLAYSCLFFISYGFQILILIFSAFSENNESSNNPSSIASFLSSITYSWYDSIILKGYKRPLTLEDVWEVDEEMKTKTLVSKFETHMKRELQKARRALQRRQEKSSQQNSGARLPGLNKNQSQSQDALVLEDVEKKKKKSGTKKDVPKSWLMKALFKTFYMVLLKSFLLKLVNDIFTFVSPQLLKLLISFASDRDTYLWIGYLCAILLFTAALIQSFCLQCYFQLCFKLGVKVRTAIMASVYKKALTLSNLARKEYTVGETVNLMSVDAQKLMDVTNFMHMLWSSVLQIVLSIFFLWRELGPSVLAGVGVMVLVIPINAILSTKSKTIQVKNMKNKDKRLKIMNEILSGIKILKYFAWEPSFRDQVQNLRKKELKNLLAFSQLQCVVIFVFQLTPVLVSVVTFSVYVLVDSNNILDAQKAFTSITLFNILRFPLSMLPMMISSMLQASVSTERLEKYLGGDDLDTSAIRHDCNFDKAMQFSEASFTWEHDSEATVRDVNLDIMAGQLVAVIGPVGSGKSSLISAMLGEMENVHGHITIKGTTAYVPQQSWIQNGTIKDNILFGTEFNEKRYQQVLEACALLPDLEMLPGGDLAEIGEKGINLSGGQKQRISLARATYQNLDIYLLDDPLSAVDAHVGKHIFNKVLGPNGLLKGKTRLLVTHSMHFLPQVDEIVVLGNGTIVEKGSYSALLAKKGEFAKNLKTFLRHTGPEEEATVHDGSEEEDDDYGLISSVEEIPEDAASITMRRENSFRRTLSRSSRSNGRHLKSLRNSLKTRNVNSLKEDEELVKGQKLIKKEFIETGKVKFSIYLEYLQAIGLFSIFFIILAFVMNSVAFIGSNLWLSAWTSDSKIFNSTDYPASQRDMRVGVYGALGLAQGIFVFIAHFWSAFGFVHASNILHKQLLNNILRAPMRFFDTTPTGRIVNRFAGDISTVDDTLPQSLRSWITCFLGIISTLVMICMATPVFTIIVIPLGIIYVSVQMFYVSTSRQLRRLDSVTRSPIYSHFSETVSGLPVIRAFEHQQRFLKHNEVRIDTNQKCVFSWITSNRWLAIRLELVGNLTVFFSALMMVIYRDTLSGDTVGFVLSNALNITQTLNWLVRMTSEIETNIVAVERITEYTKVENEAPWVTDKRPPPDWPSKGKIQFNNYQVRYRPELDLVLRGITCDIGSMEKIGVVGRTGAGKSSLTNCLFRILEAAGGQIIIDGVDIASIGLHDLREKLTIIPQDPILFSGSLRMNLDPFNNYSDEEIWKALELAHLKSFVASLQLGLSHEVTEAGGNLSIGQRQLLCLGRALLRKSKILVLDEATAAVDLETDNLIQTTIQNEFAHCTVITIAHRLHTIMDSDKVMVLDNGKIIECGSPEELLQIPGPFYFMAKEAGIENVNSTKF
T2 sequence (P33527 whole entry): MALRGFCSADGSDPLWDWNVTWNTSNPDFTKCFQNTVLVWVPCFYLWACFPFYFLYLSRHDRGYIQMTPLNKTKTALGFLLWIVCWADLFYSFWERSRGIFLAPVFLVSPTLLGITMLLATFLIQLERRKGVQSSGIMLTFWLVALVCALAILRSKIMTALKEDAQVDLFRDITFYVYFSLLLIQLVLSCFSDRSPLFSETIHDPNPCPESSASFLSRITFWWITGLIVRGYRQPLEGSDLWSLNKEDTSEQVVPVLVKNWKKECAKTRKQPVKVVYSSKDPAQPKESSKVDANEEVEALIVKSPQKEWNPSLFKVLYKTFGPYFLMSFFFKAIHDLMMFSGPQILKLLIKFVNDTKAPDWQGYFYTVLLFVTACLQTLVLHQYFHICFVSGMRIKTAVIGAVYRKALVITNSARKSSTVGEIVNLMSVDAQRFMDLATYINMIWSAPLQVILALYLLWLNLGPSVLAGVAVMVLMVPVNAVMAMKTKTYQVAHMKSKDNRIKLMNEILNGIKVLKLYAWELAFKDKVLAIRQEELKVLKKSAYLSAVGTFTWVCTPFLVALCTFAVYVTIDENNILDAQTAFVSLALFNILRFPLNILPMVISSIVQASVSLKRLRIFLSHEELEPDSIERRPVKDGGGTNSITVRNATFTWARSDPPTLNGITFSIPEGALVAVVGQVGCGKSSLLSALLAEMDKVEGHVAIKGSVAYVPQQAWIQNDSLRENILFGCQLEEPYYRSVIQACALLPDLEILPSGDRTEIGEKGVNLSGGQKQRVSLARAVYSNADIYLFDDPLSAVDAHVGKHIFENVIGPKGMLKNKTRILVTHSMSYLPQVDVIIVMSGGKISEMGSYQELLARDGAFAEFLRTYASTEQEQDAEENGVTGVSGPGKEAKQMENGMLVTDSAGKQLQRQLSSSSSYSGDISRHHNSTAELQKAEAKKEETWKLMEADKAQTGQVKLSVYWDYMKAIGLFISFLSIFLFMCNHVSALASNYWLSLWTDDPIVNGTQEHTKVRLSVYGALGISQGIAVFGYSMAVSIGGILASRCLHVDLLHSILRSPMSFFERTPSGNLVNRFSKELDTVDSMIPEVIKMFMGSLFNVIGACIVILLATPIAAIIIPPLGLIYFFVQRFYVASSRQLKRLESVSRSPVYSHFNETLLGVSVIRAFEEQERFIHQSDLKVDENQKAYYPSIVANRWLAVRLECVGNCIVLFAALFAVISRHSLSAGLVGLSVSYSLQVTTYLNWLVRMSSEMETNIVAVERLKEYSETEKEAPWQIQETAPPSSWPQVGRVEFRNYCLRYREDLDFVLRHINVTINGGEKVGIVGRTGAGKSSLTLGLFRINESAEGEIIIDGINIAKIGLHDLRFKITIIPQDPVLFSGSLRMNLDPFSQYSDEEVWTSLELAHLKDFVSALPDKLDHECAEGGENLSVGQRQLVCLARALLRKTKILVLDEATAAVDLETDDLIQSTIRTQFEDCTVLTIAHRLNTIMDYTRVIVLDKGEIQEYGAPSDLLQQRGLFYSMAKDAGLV

**Q.** For COc1c(O)cc(C(=O)O[C@@H]2Cc3c(O)cc(O)cc3O[C@@H]2c2cc(O)c(OC)c(O)c2)cc1O, which Activity [1] is on record?
**A.** Its Activity is “substrate []”.

**Q.** And the Activity [2]?
**A.** Its Activity is “substrate []”.

**Q.** How did the Activity [1] turn out when COc1c(O)cc(C(=O)O[C@@H]2Cc3c(O)cc(O)cc3O[C@@H]2c2cc(O)c(O)c(O)c2)cc1O was run?
**A.** The Activity was “substrate []”.

**Q.** What about the Activity [2] of the same compound?
**A.** Its Activity is “substrate []”.

**Q.** COc1ccc(-c2coc3cc(O)cc(O)c3c2=O)cc1 [BIOCHANIN] was tested. Which Activity [3] did it give?
**A.** Its Activity is “inhibitor []”.

**Q.** For COc1cc(/C=C/C(=O)CC(=O)/C=C/c2ccc(O)c(OC)c2)ccc1O [CURCUMIN], which Activity [3] is on record?
**A.** The Activity was “inhibitor []”.

**Q.** With O=c1c(-c2ccc(O)cc2)coc2cc(O)ccc12 [DAIDZEIN] as the compound, how does the Activity [3] read?
**A.** The Activity was “inhibitor []”.

**Q.** COc1ccc(-c2coc3cc(O)ccc3c2=O)cc1 [FORMONONETIN] was tested. Which Activity [3] did it give?
**A.** Its Activity is “inhibitor []”.

**Q.** How did the Activity [3] turn out when O=c1c(-c2ccc(O)cc2)coc2cc(O)cc(O)c12 [GENISTEIN] was run?
**A.** Its Activity is “inhibitor []”.

**Q.** With COc1ccc2c(c1)c(CC(=O)O)c(C)n2C(=O)c1ccc(Cl)cc1 [INDOMETHACIN] as the compound, how does the Activity [3] read?
**A.** The Activity was “inhibitor []”.

**Q.** With CN(C)C(=O)CCSC(SCCC(=O)O)c1cccc(/C=C/c2ccc3ccc(Cl)cc3n2)c1 (stereo not given) [MK-571] as the compound, how does the Activity [4] read?
**A.** Its Activity is “inhibitor []”.

**Q.** For CCCN(CCC)S(=O)(=O)c1ccc(C(=O)O)cc1 [PROBENECID], which Activity [4] is on record?
**A.** Its Activity is “inhibitor []”.

**Q.** And the Activity [3]?
**A.** The Activity was “inhibitor []”.

**Q.** How did the Activity [3] turn out when COc1cc(CCC(=O)CC(=O)CCc2ccc(O)c(OC)c2)ccc1O [TETRAHYDROCURCUMIN] was run?
**A.** The Activity was “inhibitor []”.

**Q.** For CC[C@]1(O)C[C@H]2CN(CCc3c([nH]c4ccccc34)[C@@](C(=O)OC)(c3cc4c(cc3OC)N(C=O)[C@H]3[C@@](O)(C(=O)OC)[C@H](OC(C)=O)[C@]5(CC)C=CCN6CC[C@]43[C@@H]65)C2)C1 [VINCRISTINE], which Activity [4] is on record?
**A.** Its Activity is “inhibitor []”.
